From ChEMBL document CHEMBL2311301, “Design, synthesis and characterization of novel 1,2-benzisothiazol-3(2H)-one and 1,3,4-oxadiazole hybrid derivatives: potent inhibitors of Dengue and West Nile virus NS2B/NS3 proteases” (Bioorg Med Chem, 2013)

Assays:
West Nile virus [1] = assay: Inhibition of WNV NS2B/NS3 protease using Bz-Nle-Lys-Arg-Arg-AMC as substrate at 25 uM by spectrofluorometric analysis relative to control
Summary of the method: (§1)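 Protease (DENV2 NS2B-NS3pro 25 nM; WNV NS2B-NS3pro with 5-residue linker 28 nM) incubated with inhibitor in DMSO, 15 min at 37 °C, in 200 mM Tris·HCl pH 9.5, 6 mM NaCl, 30% glycerol. Reaction started with 5.0 μM substrate. AMC release read at ex 380/em 460 nm. No-protease background subtracted; no-inhibitor control taken as 100%. Triplicates.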

West Nile virus [2] = assay: Inhibition of WNV NS2B/NS3 protease using Bz-Nle-Lys-Arg-Arg-AMC as substrate at 10 uM by spectrofluorometric analysis relative to control; summary of the method: as §1
dengue virus type 2 [3] = assay: Inhibition of DENV2 NS2B/NS3 protease expressed in Escherichia coli Top 10 F' using Bz-Nle-Lys-Arg-Arg-AMC as substrate at 25 uM by spectroflorometer analysis relative to control; summary of the method: as §1
dengue virus type 2 [4] = assay: Inhibition of DENV2 NS2B/NS3 protease expressed in Escherichia coli Top 10 F' using Bz-Nle-Lys-Arg-Arg-AMC as substrate at 10 uM by spectroflorometer analysis relative to control; summary of the method: as §1
[5] = Competitive inhibition of DENV2 NS2B/NS3 protease expressed in Escherichia coli Top 10 F' using Bz-Nle-Lys-Arg-Arg-AMC as substrate by Michaelis-Menten equation analysis; parameters: species or system dengue virus type 2
Summary of the method: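 DENV2 NS2B-NS3pro construct (NS2B hydrophilic cofactor joined to NS3 protease via Q-R), 25 nM, in 200 mM Tris·HCl pH 9.5, 6 mM NaCl, 30% glycerol, 0.1% CHAPS at 37 °C. Inhibitor at 0, 1.0, 3.0 and 5.0 μM; substrate 0-50 μM; started with enzyme. Initial rates from AMC fluorescence (ex 380/em 460 nm) every 1.5 min, under 5% conversion. Duplicates, repeated three times. Ki from secondary plot of Km,app against inhibitor.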

[6] = Inhibition of WNV NS2B/NS3 protease using Bz-Nle-Lys-Arg-Arg-AMC as substrate by spectrofluorometric analysis relative to control; parameters: species or system West Nile virus
Summary of the method: (§2)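 IC50 run in the same single-point format (DENV2 protease 25 nM, WNV protease 28 nM; 15 min preincubation at 37 °C, pH 9.5 Tris buffer, 5.0 μM substrate, fluorescence ex 380/em 460 nm). Twelve inhibitor levels from 10 nM to 25 μM. IC50 from a sigmoidal fit of activity relative to the no-inhibitor control. Triplicates.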

[7] = Inhibition of DENV2 NS2B/NS3 protease expressed in Escherichia coli Top 10 F' using Bz-Nle-Lys-Arg-Arg-AMC as substrate by spectroflorometer analysis relative to control; parameters: species or system dengue virus type 2; summary of the method: as §2

SMILES | inhibition (West Nile virus [1]) | inhibition (West Nile virus [2]) | inhibition (dengue virus type 2 [3]) | inhibition (dengue virus type 2 [4]) | Ki [5] | IC50 [6] | IC50 [7]
O=c1c2ccccc2sn1C(Cc1ccccc1)c1nnc(-c2cccc(F)c2)o1 (centres undefined) | 38.9% | 30.4% | 50.9% | 39% |  |  | 
O=c1c2ccccc2sn1C(Cc1ccccc1)c1nnc(Cc2ccccc2)o1 (centres undefined) | 30.1% | 20.5% | 31.2% | 22.4% |  |  | 
O=c1c2ccccc2sn1C(CCc1ccccc1)c1nnc(-c2cccc(Cl)c2)o1 (centres undefined) | 33.9% | 23.9% | 35% | 26.1% |  |  | 
COc1ccc(Cc2nnc(C(Cc3ccccc3)n3sc4ccccc4c3=O)o2)cc1 (centres undefined) | 34.9% | 24.2% | 38.6% | 28.5% |  |  | 
CCc1nnc(C(Cc2ccccc2)n2sc3ccccc3c2=O)o1 (centres undefined) | 44.3% | 25.1% | 34.2% | 22.5% |  |  | 
O=c1c2ccccc2sn1C(Cc1ccccc1)c1nnc(-c2cccnc2)o1 (centres undefined) | 62.5% | 55.8% | 70% | 58.1% |  |  | 
O=c1c2ccccc2sn1C(Cc1ccccc1)c1nnc(-c2ccco2)o1 (centres undefined) | 57.7% | 44.3% | 64.7% | 52.3% |  |  | 
O=c1c2ccccc2sn1C(Cc1ccccc1)c1nnc(-c2ccccc2)o1 (centres undefined) | 64.1% | 51.7% | 69.2% | 56.7% |  |  | 
COc1ccc(Cc2nnc(C(C)n3sc4ccccc4c3=O)o2)cc1 (centres undefined) | 9.79% | 4.17% | 17.8% | 8.08% |  |  | 
O=c1c2ccccc2sn1C(Cc1cccc(F)c1)c1nnc(-c2cccc(Cl)c2)o1 (centres undefined) | 35.6% | 27.4% | 31.6% | 16% |  |  | 
O=c1c2ccccc2sn1Cc1nnc(Cc2ccccc2)o1 | 14.7% | 8.27% | 16.4% | 3.56% |  |  | 
Cc1nnc(C(Cc2ccccc2)n2sc3ccccc3c2=O)o1 (centres undefined) | 40.4% | 22.3% | 31.6% | 20% |  |  | 
O=c1c2ccccc2sn1Cc1nnc(-c2cccc(F)c2)o1 | 10.1% | 7.68% | 9.11% | 3.24% |  |  | 
COc1ccc(-c2nnc(C(Cc3ccccc3)n3sc4ccccc4c3=O)o2)cc1 (centres undefined) | 73.4% | 68.6% | 80% | 65.5% | 3.61 µM | 4.22 µM | 3.75 µM
O=c1c2ccccc2sn1Cc1nnc(-c2cccc(Cl)c2)o1 | 9.15% | 6.15% | 16.7% | 5.21% |  |  | 
O=c1c2ccccc2sn1C(Cc1ccccc1)c1nnc(-c2cccs2)o1 (centres undefined) | 59.7% | 43.7% | 69.8% | 52.3% |  |  | 
O=c1c2ccccc2sn1C(Cc1ccccc1)c1nnc(-c2ccc(Cl)cc2)o1 (centres undefined) | 63.2% | 53.5% | 70.5% | 53.2% |  |  | 
O=c1c2ccccc2sn1C(Cc1ccccc1)c1nnc(-c2cccc(Cl)c2)o1 (centres undefined) | 43.1% | 29% | 42.1% | 34.3% |  |  | 
O=c1c2ccccc2sn1C(Cc1ccccc1)c1nnc(-c2ccc(F)cc2)o1 (centres undefined) | 59.1% | 51.1% | 75.7% | 60.3% |  |  | 
N#Cc1ccc(-c2nnc(C(Cc3ccccc3)n3sc4ccccc4c3=O)o2)cc1 (centres undefined) | 70.9% | 63.6% | 72.9% | 63.9% |  |  | 
CCOc1ccc(-c2nnc(C(Cc3ccccc3)n3sc4ccccc4c3=O)o2)cc1 (centres undefined) | 71.8% | 56.1% | 61.3% | 40.6% |  |  | 
O=c1c2ccccc2sn1C(Cc1ccccc1)c1nnc(-c2ccncc2)o1 (centres undefined) | 72.7% | 63.1% | 70.9% | 62.4% |  |  | 
CCCc1nnc(C(Cc2ccccc2)n2sc3ccccc3c2=O)o1 (centres undefined) | 46.2% | 34.9% | 36.7% | 25.6% |  |  | 
COc1ccc(Cc2nnc(Cn3sc4ccccc4c3=O)o2)cc1 | 8.68% | 5.96% | 7.9% | 5.27% |  |  | 
